Casp6 inh: caspase-6 (human) enzyme inhibition; purified caspase-6, Z-VEID-R110 cleavage fluorescence; inhibition, % at 12.5 µM; hit rate 0.53% among 350,000; AID 686996;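 active = mean inhibition across replicates at least about 35%, with every replicate also reaching that limit, limit read from the data; inconclusive = only one of the two criteria met; inactive = neither criterion met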
Target sequence (P55212 24-179 limits assumed): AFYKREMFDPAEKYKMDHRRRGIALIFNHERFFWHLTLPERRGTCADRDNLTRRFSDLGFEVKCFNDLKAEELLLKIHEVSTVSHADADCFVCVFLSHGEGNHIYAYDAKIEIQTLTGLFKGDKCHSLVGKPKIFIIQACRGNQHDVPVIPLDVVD
Target sequence (P55212 194-293 limits assumed): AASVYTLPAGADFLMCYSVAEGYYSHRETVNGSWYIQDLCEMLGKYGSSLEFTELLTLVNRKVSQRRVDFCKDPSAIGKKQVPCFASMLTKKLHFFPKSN
XiGFP reactiv: X-chromosome reactivation activator. XiGFP mouse fibroblasts, % GFP-positive cells imaging, 3 d; cells co-treated with 5-aza-dC sensitizer; scaled so ellipticine positive control = 100%. AID 743238. hit rate 0.055% among 360,000. activation, % at 7.58 µM;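 active = mean normalized replicate activation at least 10% and every replicate at or above 10%; inconclusive = only one of the two criteria met; inactive = mean below 10% and not all replicates reach 10%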
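Material: SV40-immortalized XiGFP fibroblast cells, line 68-5-11 | Buffer or medium: DMEM containing 5-aza-dC | Dosing: One concentration, pinned | Times: 3 d treatment, 15 min room-temperature fixation | Controls: Ellipticine 6 µM positive control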
esBAF inh: SWI/SNF esBAF complex inhibition. mouse ES cells, Bmi1-luciferase knock-in reporter, 24 h; 100% = twice the neutral-well signal. reporter increase, % at 12.5 µM. hit rate 2% among 350,000. AID 602393; in the data active = activation above about 40%; inconclusive = no clear call, values can overlap the other calls;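 note: a rise in the Bmi1 reporter signal indicates esBAF inhibition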
MITF TRPM1 HTS: activators of MITF-driven TRPM1 promoter activity in SK-MEL-5 cells. SK-MEL-5 TRPM1-promoter luciferase, 24 h; % of positive control, neutral wells = 0. activation, % at 12.5 µM. hit rate 0.75% among 300,000. AID 588334;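 active = mean activation of at least 80% with every replicate also reaching 80%; inconclusive = mean reaches 80% but some replicate falls short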
Wnt bcat act: activates Wnt/beta-catenin signaling in a reporter cell assay; activator, plate reader; activation, % at 9.35 µM; hit rate 1.2% among 300,000; in the data active = activation above about 30%, passing the limit was not always enough; inconclusive = no clear call, values can overlap the other calls
NSD2 inh: blocks human histone methyltransferase NSD2; inhibition, % at 12.5 µM; hit rate 0.54% among 310,000; NSD2 peptide methylation, AlphaScreen, 120 min; O96028; in the data active = inhibition above about 50%
Large screens that a line does not name were inactive. In the library only some 3% were active in any assay of this set; here they are far more common.

COc1cc(/C=C/c2nc(-c3ccccc3O)n[nH]2)cc(OC)c1OC	none (no result: Casp6 inh, esBAF inh, Wnt bcat act)
CCOc1ccc(N2C(=O)c3ccccc3C2O)cc1 (centres undefined)	esBAF inh inconclusive, Wnt bcat act 43 (no result: MITF TRPM1 HTS, NSD2 inh)
CCc1nc(NC(C)(C)C)c2cnn(-c3ccccc3)c2n1	esBAF inh 74, MITF TRPM1 HTS inconclusive
CC1CCN(C(=O)COC(=O)c2ccc([N+](=O)[O-])o2)CC1	Casp6 inh 52.2
Cc1cc(C)c(NC(=O)CN(C)C(=O)c2ccc(OCc3ccccc3)cc2)c(C)c1	none
CC1Cc2ccccc2N1C(=O)COC(=O)c1ccc([N+](=O)[O-])o1 (centres undefined)	Casp6 inh 47.2 (no result: NSD2 inh)
c1ccc(CSc2nnc(NC3=NCCCCC3)s2)cc1	esBAF inh 41 (no result: Casp6 inh, XiGFP reactiv, MITF TRPM1 HTS, Wnt bcat act)
COc1cccc(NC(=O)c2ccccc2-c2ccccc2C(=O)O)c1	none (no result: MITF TRPM1 HTS)
CC1CCCCN1C(=O)COC(=O)c1cc(Cl)c2c(c1)OCO2 (centres undefined)	esBAF inh 55.2, MITF TRPM1 HTS inconclusive (no result: NSD2 inh)
Cc1noc(C)c1NC(=O)Nc1ccc2c(c1)C(=O)N([C@@H](C)CO)C[C@H](C)[C@H](CN(C)S(=O)(=O)c1ccc(F)cc1)OCCCC[C@@H](C)O2	none (no result: MITF TRPM1 HTS, Wnt bcat act, NSD2 inh)
CC(C)NC(=O)Nc1ccc2c(c1)CC(=O)N([C@@H](C)CO)C[C@H](C)[C@@H](CN(C)C(=O)Nc1ccc(C(F)(F)F)cc1)O2	none (no result: MITF TRPM1 HTS, Wnt bcat act, NSD2 inh)
COc1ccc(Nc2oc(COc3cccc(C)c3)nc2C#N)cc1	Wnt bcat act 43 (no result: Casp6 inh, XiGFP reactiv)
NNC(=O)c1sc(-c2ccc(Cl)cc2)cc1N	XiGFP reactiv 19, esBAF inh inconclusive
O=C(NN=Cc1ccc2c(c1)OCO2)c1ccccc1	Wnt bcat act 62.9
C[C@H](CO)N1C[C@H](C)[C@H](CN(C)C(=O)Nc2ccc3c(c2)OCO3)Oc2c(NS(=O)(=O)c3ccccc3)cccc2C1=O	esBAF inh 68 (no result: XiGFP reactiv, MITF TRPM1 HTS, Wnt bcat act, NSD2 inh)
COCC(=O)Nc1ccc2c(c1)C(=O)N(C)[C@H]1CC[C@H](CC(=O)N3CCc4ccccc4C3)O[C@H]1CO2	none (no result: Casp6 inh, MITF TRPM1 HTS, Wnt bcat act, NSD2 inh)
COc1ccc(NC(=O)N2CC3(C2)CN(C(=O)CN2CCOCC2)[C@H](CO)c2[nH]c4cc(OC)ccc4c23)cc1	none (no result: esBAF inh, MITF TRPM1 HTS, Wnt bcat act, NSD2 inh)
Brc1ccc2c(c1)OCCOCCOc1cc(Br)ccc1OCCOCCOCCO2	none (no result: Casp6 inh, XiGFP reactiv, Wnt bcat act, NSD2 inh)
CS(=O)(=O)Nc1cccc(NC(=O)c2cccc3c(-c4ccc(F)c(F)c4)coc23)c1	esBAF inh 52 (no result: MITF TRPM1 HTS)
O=C1N[C@H](Cc2ccccc2)COCc2cnnn2CC[C@H]1Cc1cccc(F)c1	none (no result: Casp6 inh, esBAF inh, MITF TRPM1 HTS, Wnt bcat act, NSD2 inh)
CC(=O)N1[C@H](CO)[C@H](c2ccc(-c3cccnc3)cc2)[C@@H]1CNC(=O)C1CC1	none (no result: Casp6 inh, esBAF inh, MITF TRPM1 HTS, Wnt bcat act, NSD2 inh)
COc1ccc(-c2csc(C3=C(O)CN(Cc4ccc(Cl)cc4)C3=N)n2)cc1OC	none (no result: XiGFP reactiv)
CCSc1nnc(NC(=O)c2cccc3ccccc23)s1	none (no result: NSD2 inh)
CCCCc1nc2cc(C(=O)N3CCCCC3CC(=O)OCC)ccc2o1 (centres undefined)	esBAF inh 56
COc1ccc(OC)c(Cc2nnc(CCC(=O)N3CCCCC3c3nccs3)o2)c1 (centres undefined)	esBAF inh 48, Wnt bcat act 40
Cc1csc(NC(=O)c2ccc3nc[nH]c3c2)n1	Wnt bcat act 36.3
O=C(/C=C/c1ccccc1)Nc1ccc(N2CCCCC2)cc1	esBAF inh 62
Cc1ccc(S(=O)(=O)N2CCN(CC(=O)Nc3ccnn3C3CCCC3)CC2)cc1	Casp6 inh 39
O=C(NC[C@@H]1CC[C@@H]2[C@@H](CN2S(=O)(=O)c2ccccc2)O1)NC1CCCCC1	none (no result: XiGFP reactiv, esBAF inh, MITF TRPM1 HTS, Wnt bcat act, NSD2 inh)
CC1(C(=O)OCc2cc(=O)n3cc(Br)ccc3n2)CC1(Cl)Cl (centres undefined)	esBAF inh 83, MITF TRPM1 HTS inconclusive (no result: NSD2 inh)
O=C(Nc1ccccc1F)N1CCCCN2[C@H](CO)[C@@H](c3ccc(C4=CCCCC4)cc3)[C@H]2C1	none (no result: XiGFP reactiv, esBAF inh, MITF TRPM1 HTS, Wnt bcat act, NSD2 inh)
C[C@@H]1CN([C@@H](C)CO)C(=O)c2cc(NC(=O)Nc3ccc(F)cc3)ccc2O[C@H]1CN(C)S(=O)(=O)c1ccccc1	none (no result: MITF TRPM1 HTS, Wnt bcat act, NSD2 inh)
Cn1cccc1-c1nc2ccc(NC(=O)c3cccs3)cc2[nH]1	esBAF inh 64 (no result: Casp6 inh, XiGFP reactiv)
C=C(C)C1CC=C(C)/C(=N/NC(=O)c2cccs2)C1 (centres undefined)	esBAF inh 43, MITF TRPM1 HTS 98 (no result: Casp6 inh)
O=C(C1CC1)N1CCc2cc(Br)cc(S(=O)(=O)N3CCCCCC3)c21	Wnt bcat act 41 (no result: Casp6 inh, XiGFP reactiv, esBAF inh, MITF TRPM1 HTS, NSD2 inh)
Cc1ccc(S(=O)(=O)n2c(C)nc3ccccc32)cc1	Casp6 inh 40.7
Cc1ccc(OCc2cc(C(=O)N3CCN(C4CCCC4)CC3)no2)cc1C	none
Oc1c(C(Nc2ccccn2)c2ccccn2)ccc2cccnc12 (centres undefined)	Wnt bcat act 76 (no result: XiGFP reactiv, esBAF inh)
Cc1cc(C)c(N=Cc2c(O)c3ccccc3oc2=O)c(C)c1	esBAF inh 57
C/C(=N\NC(=O)c1ccc2c(c1)OCO2)c1ccc2c(c1)OCO2	esBAF inh 52
NC(=O)c1cnn(-c2cc(Oc3ccccc3)ncn2)c1N	MITF TRPM1 HTS 87
CN1/C(=C/c2cc[n+](C)c3ccccc23)C=Cc2ccccc21	none (no result: Casp6 inh, XiGFP reactiv, esBAF inh, Wnt bcat act, NSD2 inh)
CS(=O)(=O)Nc1cccc(NC(=O)c2ccc(-c3ccc(F)c(F)c3)c3ccoc23)c1	none (no result: MITF TRPM1 HTS)
O=C(N/N=C/c1cn(-c2ccccc2)nc1-c1ccc(F)cc1)c1ccc2c(c1)OCO2	none (no result: Casp6 inh, XiGFP reactiv, esBAF inh, Wnt bcat act)
CCCC1CC(CSc2ncn[nH]2)OC1=O (centres undefined)	none
CC(=O)c1cc2c(=O)c3cc(C)ccc3oc2nc1C	esBAF inh 60 (no result: Casp6 inh, XiGFP reactiv, Wnt bcat act)

Assay outcomes: PubChem BioAssay, Broad Institute
